# A selection: hits, their analogues and other compounds. The true share with any hit is near 4.9%.
# HSF1 inh = HSF1 inhibition; NIH3T3-HGL HSE-luciferase, MG132-induced, luminescence 8 h; hits give low values; activity change, negative = inhibition, % at 7.5 µM (by protocol); 0.77% of 300,000 active;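 active = more than half of replicate wells show activity change below -50%, luminescence cut by over half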;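 note: luciferase reports HSF-1 transcriptional activity via heat shock element; 0% = median of DMSO wells and -100% = zero luminescence signal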
# PHOSPHO1 inh = PHOSPHO1 (human) inhibition; recombinant PHOSPHO1, absorbance phosphatase assay; inhibition, % at 13.3 µM; 1.1% of 290,000 active; in the data active = inhibition above about 60%
# Target sequence (Q8TCT1 whole entry, looked up): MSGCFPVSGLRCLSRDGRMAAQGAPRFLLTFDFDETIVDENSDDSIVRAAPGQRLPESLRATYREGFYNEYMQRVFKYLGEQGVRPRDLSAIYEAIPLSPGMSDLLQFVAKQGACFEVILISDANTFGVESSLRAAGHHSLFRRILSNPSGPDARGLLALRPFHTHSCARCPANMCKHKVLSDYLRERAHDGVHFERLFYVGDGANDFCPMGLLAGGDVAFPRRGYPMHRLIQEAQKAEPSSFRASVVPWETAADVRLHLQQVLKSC
# HSF-1 act = increases HSF-1 driven luciferase reporter signal. NIH3T3-HGL HSF-1 luciferase reporter, MG132, 8 h; 100% = twice DMSO control signal. activation, % at 9 µM. 1.7% of 300,000 active. AID 504408;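 active = mean replicate activation of at least 50% with a set share of replicates each reaching 50%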;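 note: 0% = median of the neutral control wells and 100% = twice that signal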
# CHT inh = human CHT choline transport inhibition. CHT-expressing cells, membrane potential dye, choline response; hits give low values. Q9GZV3. B-score at 10 µM. 0.86% of 310,000 active. AID 488975;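 active = B-score over 3 SD under the library average, and starting fluorescence ratio not unusually high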;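 note: choline stimulus applied at its EC90 after an EC20 pre-addition; B-score computed on integrated fluorescence ratio after choline addition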
# CHT PAM = allosterically activates the human high affinity choline transporter | CHT-expressing cells, membrane potential dye, choline EC20; hits give high values; LV-AA mutant CHT in HEK293 cells | Q9GZV3 | 0.49% of 310,000 active | AID 488977 | B-score at 10 µM;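 active = initial fluorescence not abnormally high and integrated response B-score, plate-corrected, over 3 SD above library mean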
# Hep lipid drop = hepatic lipid droplet formation modulation | 0.4% of 240,000 active | AML12 mouse hepatocytes, oleate lipid droplets, BODIPY imaging | AID 1656 | inhibition, % at 6.5 µM;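 active = lipid droplet intensity inhibited by at least 50%, with more than 500 cells counted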
#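 Material – mouse AML12 hepatocyte cell line, fixed after treatment · Compound dosing – one dose, 6.5 µM compound · Times – compound with oleate, overnight · Measured by – Image-based BODIPY and DAPI two-channel analysis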
# CHT inh conf = confirmation of human choline transporter CHT inhibitors; CHT-expressing cells, choline membrane potential dye; LV-to-AA substituted CHT, HEK293 cells; shares compounds with CHT inh; AID 493221; 70% of 2,400 active; CHT activity remaining % of control (hits give low values), % at 10 µM;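 active = choline transporter activity left, mean of duplicates at 10 µM, below buffer-only control mean minus 3 SD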;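 note: depolarization triggered by choline at its EC90 following an EC20 pre-addition; 0% = hemicholinium-3 full block and 100% = buffer-only control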
# HEK293 CHT ctr = activity in parental HEK293 cells lacking CHT; shares compounds with CHT inh; membrane potential ratio readout (active if shifted either direction beyond buffer ±3SD; no single direction) at 10 µM; 4% of 2,400 active; membrane potential dye, choline response; active = decrease or increase beyond buffer ±3SD;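 note: parental cells lack the transporter so any hit is non-specific; ratio is peak minus trough fluorescence over baseline after EC90 choline challenge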
# The depositor's hits bear a star; i = inactive; / = no result shown.
SMILES,HSF1 inh,PHOSPHO1 inh,HSF-1 act,CHT inh,CHT PAM,Hep lipid drop,CHT inh conf,HEK293 CHT ctr
C=CCOC(=O)C1=C[C@@H](c2cn(C(C)=O)c3ccccc23)C[C@@H](OCCCCO)O1,0,20,-4,-5.3*,i,2,i,i
CCOC(=O)c1sc(-c2ccccc2)cc1NC(=O)CSc1nnnn1C,35,11,48,i,i,/,/,/
c1cc[n+](CCCC[n+]2ccccc2)cc1,-3,49,-2,i,i,12,/,/
Cc1ccc(-c2nc3ncccc3o2)cc1NC(=O)c1ccccc1,3,39,-1,-6.7*,i,1,i,i
Cc1ccc(C)c(NC(=O)c2cccc(Oc3ccc([N+](=O)[O-])cc3Cl)c2)c1,-17,-2,-35,-7.2*,i,-6,49%*,i
CCN(CC)C(=O)c1ccccc1NS(=O)(=O)c1ccc(C)cc1,-8,-6,-10,i,i,0,/,/
Cc1ccc(OCC(=O)Nc2cccc(-c3nnc(-c4ccccc4)o3)c2)cc1,23,0,42,i,i,25,/,/
COc1ccc(C(NC(=O)/C=C\c2ccco2)c2ccc(OC)c(OC)c2)cc1 (configuration not stated),0,21,22,i,i,/,/,/
COc1ccc(C(=O)NCCCSC)cc1OC1CCN(C(C)C)CC1,-8,8,1,-9.1*,i,-13,18%*,i
CCCCn1nc(NC(=O)CC)c2cc3cc(OC)ccc3nc21,-2,-4,-12,i,i,-16,/,/
COc1ccccc1-c1cc(C(F)(F)F)nc(N2CCCC2)n1,-9,41,-3,i,i,/,/,/
Fc1cccc(Cc2noc(CN3CCC(c4ccncc4)CC3)n2)c1,-6,27,3,-5.6*,i,-24,30%*,i
C[C@H](NC(=O)N1CCn2c1nc1ccccc12)C(=O)NC1CC1,-3,33,20,i,i,-21,/,/
COCCN(C(=O)CSc1nnc(-c2ccc(C)c(C)c2)o1)c1c(N)n(CC(C)C)c(=O)[nH]c1=O,-3,/,0,-6.3*,i,/,19%*,i
CC(C)N(C)CCOC(=O)C1COc2ccccc2O1 (configuration not stated),1,16,-2,-6*,i,2,7.5%*,i
CCOC(=O)CNc1ncc(C(F)(F)F)cc1Cl,-22,41,-34,i,i,/,/,/
CCCn1nc(NS(=O)(=O)c2cccc3nonc23)c2cc3cccc(C)c3nc21,-3,37,-7,-6.3*,i,-1,54%*,i
Cc1ccc(C(=O)c2c3ccc(C(F)(F)F)cc3[n+]([O-])n2CCCN)cc1,4,/,16,-5.9*,i,/,40%*,2.6*
CC(C)c1ccc(/C=C/c2ccc(=O)n(C)n2)cc1,37,2,47,-6.9*,i,6,i,i
CCNC(=O)C1(c2ccccc2)CCCC1,-5,-6,-4,-6.8*,i,-4,i,i
O=C(C[n+]1cccc2ccccc21)c1ccc(Br)cc1,3,25,-2,-9.3*,i,-2,26%*,i
O=C1c2cccc3cccc(c23)C(=O)N1OS(=O)(=O)c1ccc(Br)cc1,10,-3,22,i,i,14,/,/
O=C(O)c1ccc(NS(=O)(=O)c2ccc(N3C(=O)CCC3=O)cc2)cc1,-6,35,12,i,i,-3,/,/
CCOC(=O)C1CCCN(C(=O)Cc2c(F)cccc2Cl)C1 (configuration not stated),-8,19,-9,-5.7*,i,-3,53%*,i
Cc1ccc(NC2=C/C(=N/S(=O)(=O)c3cccs3)c3ccccc3C2=O)cc1C,2,19,11,i,i,4,/,/
SMILES,HSF1 inh,PHOSPHO1 inh,HSF-1 act,CHT inh,CHT PAM,Hep lipid drop,CHT inh conf,HEK293 CHT ctr
CCCCCCCOC(=O)C[N+](C)(C)CCOC1CC2CCC1(C)C2(C)C (configuration not stated),-4,-11,-6,/,/,-15,/,/
CCC(Oc1ccccc1)C(=O)Nc1nnc(C(F)(F)F)s1 (configuration not stated),/,31,/,-5.1*,i,-9,i,i
CCn1c(SCc2nc(-c3ccccc3)no2)nnc1-c1ccco1,3,-10,13,-5.2*,i,-24,55%*,i
Cc1ccc(NC(=O)CN(C)C(=O)c2ccc(COc3ccccc3)cc2)cc1,6,/,1,i,i,/,/,/
N#Cc1c(NCCN)nc(-c2ccccc2)c2c1CCCC2,5,3,22,-6.3*,i,16,40%*,i
Cc1nn(C(C)C(=O)NC(C)CCc2ccccc2)c(=O)c2cc3occc3n12 (configuration not stated),7,34,-3,-6.9*,i,-24,55%*,i
Cc1nc(CNC(=O)C2CCC(=O)N(Cc3cccc(F)c3)C2)sc1C (configuration not stated),-4,38,6,i,i,-2,/,/
COc1ccc(N(C)S(=O)(=O)c2cccc(C(=O)NC3CCC(C)CC3)c2)cc1 (configuration not stated),15,24,10,-6.3*,i,17,65%*,i
Cc1cc(=O)[nH]c(SCCOc2ccc(OC(C)C)cc2)n1,-1,-3,15,-5*,i,-16,i,i
O=C(c1ccc2c(=O)n(Cc3ccc4c(c3)OCO4)c(=S)[nH]c2c1)N1CCCCC1,-4,18,-19,i,i,/,/,/
Cc1c(C(=O)NNc2cc(=O)n(C)c(=O)n2C)cccc1[N+](=O)[O-],-2,36,-15,i,i,-7,/,/
O=C1NC(SCCCF)=N/C1=C/c1ccc(-n2cncn2)cc1,-7,24,2,i,i,11,/,/
O=C(O)Cc1ccc(NC(=O)C(c2ccccc2)c2ccccc2)cc1,3,39,0,i,i,0,/,/
O=S(=O)(Nc1nc2ccccc2nc1Nc1cccc(S(=O)(=O)N2CCCCC2)c1)c1ccccc1,70,5,101*,-7.4*,i,2,53%*,i
Clc1ccc2c(N3CCCC3)ccnc2c1,6,6,-6,-8*,i,-2,26%*,i
COCCn1c(CN2CCN(c3cccc(Cl)c3)CC2)nc2c1c(=O)n(C)c(=O)n2C,-5,11,-21,-7.3*,i,/,-5.6%*,i
Cc1nc(Oc2ccccc2)c2ccccc2n1,-3,-8,-9,-7*,i,-5,i,i
